This assay addresses Serotonin 3 (5-HT3) receptor (Rattus norvegicus) (UniProt P35563+Q9JJ16). Briefly: In vivo 5-hydroxytryptamine 3 receptor (5-HT 3 receptor) antagonistic activity expressed as ability to inhibit Bezold-Jarich reflex evoked by 5-HT in rats. The format is functional, organism-based. The gist of the method: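 Male rats (260-290 g) anesthetized with urethane (1.25 g/kg ip), with blood pressure and heart rate recorded. A submaximal 5-HT dose (6 µg/kg iv) was given repeatedly, and the heart-rate change was quantified. Compound was given iv before 5-HT. ID50 is the dose reducing the 5-HT-evoked response to 50% of the control response.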

Turning to `CN1C2CCC1CC(NC(=O)Nc1ccccc1OC(C)(C)C)C2` (configuration not stated), the ID50 was over 10 µg/kg.

Regarding `CCC(C)Oc1ccccc1NC(=O)NC1CC2CCC(C1)N2C` (configuration not stated), the ID50 came to 2.7 µg/kg.

Compound `COc1cc(F)ccc1NC(=O)NC1CC2CCC(C1)N2C` (configuration not stated) came in with an ID50 of over 10 µg/kg.

For the compound `COc1ccc(OC)c(NC(=O)NC2CC3CCC(C2)N3C)c1` (configuration not stated), the ID50 was over 10 µg/kg.

Regarding `COc1ccc(F)cc1NC(=O)NC1CC2CCC(C1)N2C` (configuration not stated), the ID50 was determined as 7 µg/kg.

`CCOC(=O)c1ccccc1NC(=O)NC1CC2CCC(C1)N2C` (configuration not stated) registered an ID50 of 5.2 µg/kg.

The compound `CN1C2CCC1CC(NC(=O)Nc1ccccc1OCc1ccccc1)C2` (configuration not stated) displayed an ID50 of 5.2 µg/kg.

On to `C=CCOc1ccccc1NC(=O)NC1CC2CCC(C1)N2C` (configuration not stated), for which the ID50 was determined as 2.6 µg/kg.

In turn, `COCc1ccccc1NC(=O)NC1CC2CCC(C1)N2C` (configuration not stated) yielded an ID50 of 13.4 µg/kg.

For `COc1ccc(NC(=O)NC2CC3CCC(C2)N3C)c(OC)c1` (configuration not stated), the ID50 is over 10 µg/kg.

With `COc1ccc(O)cc1NC(=O)NC1CC2CCC(C1)N2C` (configuration not stated), the ID50 is over 10 µg/kg.

As to `COc1ccc(C)cc1NC(=O)NC1CC2CCC(C1)N2C` (configuration not stated), the ID50 is over 10 µg/kg.

Consider `CCCCOc1ccccc1NC(=O)NC1CC2CCC(C1)N2C` (configuration not stated), for which the ID50 is 8.3 µg/kg.

Compound `COc1ccccc1NC(=O)NC1CC2CCC(C1)N2C` (configuration not stated) returned an ID50 of 2.5 µg/kg.

The compound `CC(C)Oc1ccccc1NC(=O)NC1CC2CCC(C1)N2C` (configuration not stated) had an ID50 of 4.2 µg/kg.

Consider `COc1ccccc1NC(=O)OC1CC2CCC(C1)N2C` (configuration not stated), for which the ID50 was 2.4 µg/kg.

`CN1C2CCC1CC(NC(=O)Nc1ccccc1Oc1ccccc1)C2` (configuration not stated): the ID50 was 5.4 µg/kg.

Regarding `CCCOc1ccccc1NC(=O)NC1CC2CCC(C1)N2C` (configuration not stated), the ID50 is 9.8 µg/kg.

In turn, `COc1ccccc1NC(=O)NC1CC2CCCC(C1)N2C` (stereo in doubt; 11c) had an ID50 of over 100 µg/kg.

In the case of `CSc1ccccc1NC(=O)NC1CC2CCC(C1)N2C` (configuration not stated), the ID50 was 12.7 µg/kg.

`COc1ccccc1NC(=O)NC1CC2CCCC(C1)N2C` (stereo in doubt; 6c) had an ID50 of 7.5 µg/kg.

Consider `CN(C)C(=O)c1ccccc1NC(=O)NC1CC2CCC(C1)N2C` (configuration not stated), for which the ID50 was over 10 µg/kg.

As to `CN1C2CCC1CC(NC(=O)Nc1ccccc1O)C2` (configuration not stated), the ID50 was 11.6 µg/kg.

`CN1C2CCC1CC(NC(=O)Nc1ccccc1S(=O)(=O)N(C)C)C2` (configuration not stated) yielded an ID50 of 2.2 µg/kg.

The compound `CCOc1ccccc1NC(=O)NC1CC2CCC(C1)N2C` (configuration not stated) came in with an ID50 of 3.1 µg/kg.

The compound `COc1ccc([N+](=O)[O-])cc1NC(=O)NC1CC2CCC(C1)N2C` (configuration not stated) registered an ID50 of over 10 µg/kg.

Take `COC(=O)c1ccccc1NC(=O)NC1CC2CCC(C1)N2C` (configuration not stated): the ID50 amounted to 2.1 µg/kg.

The values above are taken from ChEMBL document CHEMBL1124839, “5-Hydroxytryptamine (5-HT3) receptor antagonists. 3. Ortho-substituted phenylureas” (J Med Chem, 1990).
